From the M2OR odorant receptor database

Tests used:
Conditions in all cases: stereoisomer not certain
[1] = target: T1, UniProt Q8VGC6
T1 sequence (whole entry): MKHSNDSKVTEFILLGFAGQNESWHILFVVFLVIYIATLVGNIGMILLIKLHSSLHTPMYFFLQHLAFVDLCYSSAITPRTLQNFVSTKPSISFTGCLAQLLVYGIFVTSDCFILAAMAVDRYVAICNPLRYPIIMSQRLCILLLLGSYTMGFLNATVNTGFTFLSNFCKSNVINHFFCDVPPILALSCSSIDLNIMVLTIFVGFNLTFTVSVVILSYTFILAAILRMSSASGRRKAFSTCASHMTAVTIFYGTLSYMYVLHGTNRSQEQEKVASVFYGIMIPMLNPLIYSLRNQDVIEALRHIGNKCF
Outline: (§1)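 Assay methods differ from source to source, frequently being transient luciferase assays in mammalian cell lines. For each receptor–molecule pair, the label responsive (active) applies when the original authors judged the measured signal statistically different from baseline, and non-responsive (inactive) applies otherwise.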

[2] = target: T2, UniProt Q8VGD7
T2 sequence (whole entry): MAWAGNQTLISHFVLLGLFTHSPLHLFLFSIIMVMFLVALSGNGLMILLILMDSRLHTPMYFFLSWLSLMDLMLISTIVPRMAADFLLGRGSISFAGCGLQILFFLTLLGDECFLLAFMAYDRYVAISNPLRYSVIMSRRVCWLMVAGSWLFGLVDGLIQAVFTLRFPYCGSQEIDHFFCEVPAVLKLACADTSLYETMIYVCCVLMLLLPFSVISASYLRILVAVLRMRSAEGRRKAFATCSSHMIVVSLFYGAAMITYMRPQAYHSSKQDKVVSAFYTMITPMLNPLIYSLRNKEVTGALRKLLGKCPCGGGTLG
Outline: as §1

[3] = target: T3, UniProt Q8VGH1
T3 sequence (whole entry): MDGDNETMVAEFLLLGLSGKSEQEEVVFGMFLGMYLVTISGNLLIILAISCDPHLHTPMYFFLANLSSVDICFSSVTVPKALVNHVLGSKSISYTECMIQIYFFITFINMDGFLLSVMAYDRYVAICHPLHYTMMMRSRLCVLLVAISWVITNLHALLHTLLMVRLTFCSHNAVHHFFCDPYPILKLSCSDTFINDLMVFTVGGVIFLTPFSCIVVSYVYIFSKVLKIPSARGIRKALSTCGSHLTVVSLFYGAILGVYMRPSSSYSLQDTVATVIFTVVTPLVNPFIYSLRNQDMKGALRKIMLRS
Outline: as §1

[4] = target: T4, UniProt Q8VGJ1
T4 sequence (whole entry): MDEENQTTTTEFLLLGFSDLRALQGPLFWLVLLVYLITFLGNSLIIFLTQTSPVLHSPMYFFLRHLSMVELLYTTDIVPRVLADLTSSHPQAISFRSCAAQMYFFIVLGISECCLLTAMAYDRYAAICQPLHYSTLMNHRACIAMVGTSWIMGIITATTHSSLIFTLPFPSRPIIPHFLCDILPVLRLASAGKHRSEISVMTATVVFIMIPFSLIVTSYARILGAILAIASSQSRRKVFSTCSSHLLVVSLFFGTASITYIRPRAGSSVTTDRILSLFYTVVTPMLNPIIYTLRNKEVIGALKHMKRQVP
Outline: as §1

[5] = target: T5, UniProt Q8VGJ3
T5 sequence (whole entry): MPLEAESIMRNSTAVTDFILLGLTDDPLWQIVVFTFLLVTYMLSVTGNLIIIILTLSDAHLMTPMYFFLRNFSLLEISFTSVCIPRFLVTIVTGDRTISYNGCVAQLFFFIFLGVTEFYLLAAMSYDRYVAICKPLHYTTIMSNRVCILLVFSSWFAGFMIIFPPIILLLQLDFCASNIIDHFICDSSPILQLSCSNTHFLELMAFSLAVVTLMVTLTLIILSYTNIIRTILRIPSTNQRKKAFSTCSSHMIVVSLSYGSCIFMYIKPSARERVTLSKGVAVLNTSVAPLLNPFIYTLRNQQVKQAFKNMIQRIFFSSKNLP
Outline: as §1

[6] = target: T6, UniProt Q8VGJ5
T6 sequence (whole entry): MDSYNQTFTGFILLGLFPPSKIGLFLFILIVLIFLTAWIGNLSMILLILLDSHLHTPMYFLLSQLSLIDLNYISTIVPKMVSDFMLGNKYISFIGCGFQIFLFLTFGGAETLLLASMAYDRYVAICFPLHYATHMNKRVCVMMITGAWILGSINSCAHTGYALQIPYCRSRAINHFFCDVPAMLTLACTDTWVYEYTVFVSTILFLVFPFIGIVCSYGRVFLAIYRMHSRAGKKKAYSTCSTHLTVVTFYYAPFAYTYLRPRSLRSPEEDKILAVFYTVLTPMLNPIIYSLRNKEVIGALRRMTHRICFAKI
Outline: as §1

[7] = target: T7, UniProt Q8VGL0
T7 sequence (whole entry): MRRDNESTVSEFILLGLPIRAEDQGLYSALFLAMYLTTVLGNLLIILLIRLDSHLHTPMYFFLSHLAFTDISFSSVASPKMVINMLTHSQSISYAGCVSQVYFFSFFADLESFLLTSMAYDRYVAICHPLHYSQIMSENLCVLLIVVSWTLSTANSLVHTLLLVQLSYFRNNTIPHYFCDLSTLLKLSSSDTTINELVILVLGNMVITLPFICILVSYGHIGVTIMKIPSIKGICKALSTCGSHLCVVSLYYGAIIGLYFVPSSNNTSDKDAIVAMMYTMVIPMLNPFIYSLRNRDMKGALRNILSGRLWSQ
Outline: as §1

[8] = target: T8, UniProt Q8VGL7
T8 sequence (whole entry): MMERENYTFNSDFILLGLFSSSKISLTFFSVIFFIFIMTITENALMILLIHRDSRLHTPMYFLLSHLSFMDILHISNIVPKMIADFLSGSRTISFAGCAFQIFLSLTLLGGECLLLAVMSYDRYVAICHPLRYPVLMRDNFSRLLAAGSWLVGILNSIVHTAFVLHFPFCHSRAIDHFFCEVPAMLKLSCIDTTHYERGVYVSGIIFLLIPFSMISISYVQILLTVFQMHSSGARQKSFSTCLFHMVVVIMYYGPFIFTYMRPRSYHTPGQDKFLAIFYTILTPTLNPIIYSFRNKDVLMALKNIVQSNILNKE
Outline: as §1

[9] = target: T9, UniProt Q8VGM2
T9 sequence (whole entry): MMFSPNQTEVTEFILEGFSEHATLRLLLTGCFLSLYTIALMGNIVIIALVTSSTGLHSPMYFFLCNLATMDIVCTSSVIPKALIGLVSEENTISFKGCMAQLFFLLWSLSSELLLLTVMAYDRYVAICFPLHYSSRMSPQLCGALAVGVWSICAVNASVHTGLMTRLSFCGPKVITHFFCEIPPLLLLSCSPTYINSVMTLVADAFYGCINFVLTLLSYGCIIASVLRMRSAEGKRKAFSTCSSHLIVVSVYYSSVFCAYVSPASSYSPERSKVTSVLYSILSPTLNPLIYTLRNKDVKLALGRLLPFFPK
Outline: as §1

[10] = target: T10, UniProt Q8VGP6
T10 sequence (whole entry): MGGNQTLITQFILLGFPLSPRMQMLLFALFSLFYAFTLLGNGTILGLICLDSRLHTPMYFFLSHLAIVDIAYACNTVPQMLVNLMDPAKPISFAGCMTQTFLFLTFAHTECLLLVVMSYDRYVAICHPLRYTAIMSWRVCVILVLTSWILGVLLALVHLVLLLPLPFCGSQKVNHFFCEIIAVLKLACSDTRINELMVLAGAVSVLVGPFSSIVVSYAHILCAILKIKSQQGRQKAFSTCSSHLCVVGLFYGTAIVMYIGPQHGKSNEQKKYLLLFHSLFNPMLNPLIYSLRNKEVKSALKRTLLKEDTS
Outline: as §1

[11] = target: T11, UniProt Q8VGQ3
T11 sequence (whole entry): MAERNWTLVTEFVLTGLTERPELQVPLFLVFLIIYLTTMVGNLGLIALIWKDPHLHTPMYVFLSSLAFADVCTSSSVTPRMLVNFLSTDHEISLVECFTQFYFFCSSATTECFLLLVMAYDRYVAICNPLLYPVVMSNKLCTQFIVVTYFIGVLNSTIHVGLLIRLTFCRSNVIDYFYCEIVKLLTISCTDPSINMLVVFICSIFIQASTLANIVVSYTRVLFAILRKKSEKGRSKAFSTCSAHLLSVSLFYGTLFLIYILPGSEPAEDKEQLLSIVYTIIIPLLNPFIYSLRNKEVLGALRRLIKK
Outline: as §1

[12] = target: T12, UniProt Q8VGT4
T12 sequence (whole entry): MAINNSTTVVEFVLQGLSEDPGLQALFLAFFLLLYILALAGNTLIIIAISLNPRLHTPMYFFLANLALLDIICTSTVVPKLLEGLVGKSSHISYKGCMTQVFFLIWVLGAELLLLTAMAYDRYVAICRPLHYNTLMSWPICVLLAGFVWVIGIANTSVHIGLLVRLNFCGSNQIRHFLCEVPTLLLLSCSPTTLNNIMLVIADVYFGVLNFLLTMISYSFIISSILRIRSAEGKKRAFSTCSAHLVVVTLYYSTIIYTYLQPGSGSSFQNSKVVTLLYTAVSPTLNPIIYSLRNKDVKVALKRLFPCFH
Outline: as §1

[13] = target: T13, UniProt Q8VGU3
T13 sequence (whole entry): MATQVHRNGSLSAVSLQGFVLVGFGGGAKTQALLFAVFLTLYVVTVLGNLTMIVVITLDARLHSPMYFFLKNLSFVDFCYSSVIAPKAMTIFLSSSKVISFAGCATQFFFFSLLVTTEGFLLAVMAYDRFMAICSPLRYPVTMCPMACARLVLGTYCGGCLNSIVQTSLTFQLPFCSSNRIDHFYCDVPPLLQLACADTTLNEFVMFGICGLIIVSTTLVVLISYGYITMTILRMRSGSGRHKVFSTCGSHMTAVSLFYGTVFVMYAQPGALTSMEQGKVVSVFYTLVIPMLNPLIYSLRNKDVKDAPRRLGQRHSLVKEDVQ
Outline: as §1

[14] = target: T14, UniProt Q8VGV1
T14 sequence (whole entry): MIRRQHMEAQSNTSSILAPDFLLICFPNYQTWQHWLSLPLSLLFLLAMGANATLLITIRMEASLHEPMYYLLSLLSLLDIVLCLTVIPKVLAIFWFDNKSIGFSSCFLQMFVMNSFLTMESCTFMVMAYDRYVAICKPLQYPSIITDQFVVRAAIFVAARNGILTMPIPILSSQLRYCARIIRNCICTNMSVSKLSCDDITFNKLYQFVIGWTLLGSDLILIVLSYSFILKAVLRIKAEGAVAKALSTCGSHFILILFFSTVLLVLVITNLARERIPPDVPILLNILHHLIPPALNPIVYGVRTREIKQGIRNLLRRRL
Outline: as §1

[15] = target: T15, UniProt Q8VGV7
T15 sequence (whole entry): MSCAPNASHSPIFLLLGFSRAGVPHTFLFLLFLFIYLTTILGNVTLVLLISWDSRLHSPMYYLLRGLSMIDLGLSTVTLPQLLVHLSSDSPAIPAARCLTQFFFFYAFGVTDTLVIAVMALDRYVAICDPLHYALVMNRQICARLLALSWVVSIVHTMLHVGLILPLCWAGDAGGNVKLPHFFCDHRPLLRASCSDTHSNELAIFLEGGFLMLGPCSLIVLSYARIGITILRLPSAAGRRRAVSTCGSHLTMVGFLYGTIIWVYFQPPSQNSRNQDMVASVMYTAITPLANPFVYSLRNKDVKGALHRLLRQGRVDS
Outline: as §1

[16] = target: T16, UniProt Q8VGW5
T16 sequence (whole entry): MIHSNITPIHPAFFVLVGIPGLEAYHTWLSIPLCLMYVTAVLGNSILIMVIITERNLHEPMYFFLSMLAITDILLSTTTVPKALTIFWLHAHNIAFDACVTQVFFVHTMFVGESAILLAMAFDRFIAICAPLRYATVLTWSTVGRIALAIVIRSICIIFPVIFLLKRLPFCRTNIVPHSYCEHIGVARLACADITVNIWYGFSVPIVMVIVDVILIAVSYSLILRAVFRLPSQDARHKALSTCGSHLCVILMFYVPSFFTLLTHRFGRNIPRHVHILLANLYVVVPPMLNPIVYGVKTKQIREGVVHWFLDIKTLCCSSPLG
Outline: as §1

[17] = target: T17, UniProt Q8VGX3
T17 sequence (whole entry): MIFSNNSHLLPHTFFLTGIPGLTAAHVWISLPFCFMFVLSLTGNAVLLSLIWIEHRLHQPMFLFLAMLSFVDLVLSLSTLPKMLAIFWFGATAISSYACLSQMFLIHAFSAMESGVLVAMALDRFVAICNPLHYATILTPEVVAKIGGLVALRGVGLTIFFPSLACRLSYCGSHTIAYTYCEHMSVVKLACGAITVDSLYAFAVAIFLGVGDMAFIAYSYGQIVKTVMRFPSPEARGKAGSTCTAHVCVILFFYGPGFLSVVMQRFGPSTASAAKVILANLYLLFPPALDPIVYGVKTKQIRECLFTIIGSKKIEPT
Outline: as §1

[18] = target: T18, UniProt Q8VGX5
T18 sequence (whole entry): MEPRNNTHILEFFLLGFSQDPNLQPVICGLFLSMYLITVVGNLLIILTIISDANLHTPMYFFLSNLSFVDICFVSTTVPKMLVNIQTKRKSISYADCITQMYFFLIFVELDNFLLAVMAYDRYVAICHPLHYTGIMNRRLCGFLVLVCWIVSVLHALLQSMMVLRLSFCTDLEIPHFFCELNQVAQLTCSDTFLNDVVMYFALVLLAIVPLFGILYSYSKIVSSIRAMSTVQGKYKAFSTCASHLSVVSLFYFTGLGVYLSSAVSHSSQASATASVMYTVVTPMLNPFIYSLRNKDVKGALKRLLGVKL
Outline: as §1

Measured: odorant receptor agonist call

CCCCCCO
inactive: [1] | [2] | [3] | [4] | [5] | [6] | [7] | [8] | [9] | [10] | [11] | [12] | [13] | [14] | [15] | [16] | [17] | [18]
